Source: PubChem BioAssay
A selection: hits, their analogues and other compounds. The true share with any hit is near 3.5%.
AHR activator: AHR activators, primary screen, cell-based, luminescence, luciferase reporter, human; activation, % at 5 µM; AHR-responsive luciferase reporter cells; 320,000 compounds, 2.5% hits; Aryl hydrocarbon receptor (Homo sapiens), P35869; in the data active = activation above about 47%;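 note: 0% = vehicle wells and 100% = reference agonist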
Target sequence (P35869 whole entry, looked up): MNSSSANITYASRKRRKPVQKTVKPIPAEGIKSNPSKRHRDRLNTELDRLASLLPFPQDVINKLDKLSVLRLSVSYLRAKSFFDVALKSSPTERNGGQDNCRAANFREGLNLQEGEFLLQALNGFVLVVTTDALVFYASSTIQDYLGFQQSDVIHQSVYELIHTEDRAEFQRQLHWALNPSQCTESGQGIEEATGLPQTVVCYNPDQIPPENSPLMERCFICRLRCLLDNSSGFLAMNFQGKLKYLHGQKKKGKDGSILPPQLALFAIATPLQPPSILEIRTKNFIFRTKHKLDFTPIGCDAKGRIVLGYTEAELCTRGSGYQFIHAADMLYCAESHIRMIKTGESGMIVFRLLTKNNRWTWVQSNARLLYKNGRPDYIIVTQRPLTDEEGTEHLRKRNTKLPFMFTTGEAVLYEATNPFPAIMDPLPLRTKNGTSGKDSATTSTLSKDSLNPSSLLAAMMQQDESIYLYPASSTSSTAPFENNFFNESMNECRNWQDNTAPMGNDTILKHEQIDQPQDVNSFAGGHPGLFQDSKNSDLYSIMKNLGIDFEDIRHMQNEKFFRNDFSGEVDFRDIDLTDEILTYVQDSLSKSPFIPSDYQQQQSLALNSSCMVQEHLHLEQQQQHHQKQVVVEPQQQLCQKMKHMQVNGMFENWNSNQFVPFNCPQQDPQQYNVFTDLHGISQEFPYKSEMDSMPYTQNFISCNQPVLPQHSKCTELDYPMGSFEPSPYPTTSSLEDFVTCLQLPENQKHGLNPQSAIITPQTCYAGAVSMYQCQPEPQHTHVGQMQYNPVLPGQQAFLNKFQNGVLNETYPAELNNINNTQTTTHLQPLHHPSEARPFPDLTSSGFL
FXIa inh 1536: human FXIa protease inhibitors, primary screen, biochemical, 1536-well; Coagulation factor XI (Homo sapiens), P03951; purified FXIa, Boc-Glu-Ala-Arg-AMC fluorogenic substrate; inhibition, % at 5 µM; 220,000 compounds, 0.14% hits; AID 798, 2007;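 active = inhibition of at least 40%; inactive = inhibition below 40%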;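 note: fluorescence of freed AMC excited at 355 nm; 0% = enzyme without compound and 100% = no enzyme blank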
FXIIa inh 1536: human FXIIa protease inhibitors, primary screen, biochemical, 1536-well; Coagulation factor XII (Homo sapiens), P00748; 220,000 compounds, 0.3% hits; AID 800, 2007; purified FXIIa, Boc-QGR-AMC fluorogenic substrate, 2 h; inhibition, % at 5 µM; in the data active = inhibition above about 40%;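 note: 0% = enzyme with no compound and 100% = blank without enzyme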
hK5 inh: human KLK5 protease inhibitors, primary screen, biochemical, 1536-well; Kallikrein-5 (Homo sapiens), Q9Y337; recombinant hK5, fluorogenic AMC substrate cleavage; inhibition, % at 5 µM; 210,000 compounds, 0.59% hits;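 active = inhibition of 40% or more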;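 note: 0% = enzyme controls without compound and 100% = no-enzyme blanks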
thrombin 1536: human alpha-thrombin inhibitors, primary screen, counter-screen for coagulation protease inhibitor project, biochemical, 1536-well, fluorogenic AMC substrate | Prothrombin (Homo sapiens), P00734 | Boc-VPR-AMC fluorogenic substrate cleavage | inhibition, % at 5 µM | 220,000 compounds, 0.26% hits | AID 1046, 2008;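 active = inhibition at or above 40%; inactive = inhibition below 40%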;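 note: 0% = enzyme with no compound and 100% = wells without enzyme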
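signal = AMC fluorescence, 355/460 nm | material = human alpha-thrombin enzyme | control set = enzyme without compound as high, wells lacking enzyme as low | times = reaction at room temperature | read-out basis = percent inhibition scaled between no-compound controls and no-enzyme blanks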
STAT3 activator: IL-6 driven STAT3 reporter potentiators, primary screen, U3A cells, luciferase, luminescence, MLSCN library | IL-6 STAT3-luciferase reporter; 100% = signal with IL-6 EC80 alone | activation (% of control), % at 5.6 µM | 190,000 compounds, 0.91% hits;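 active = activation above the screen-wide mean of compound activation plus 3 SD, cut at about 130% in these data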;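 note: 0% = background luminescence of wells with medium and substrate only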
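System – human U3A cells carrying STAT3-luciferase construct · Probe or stimulus – Interleukin-6, 33 ng/mL · Schedule – compound 1 h, then IL-6 6 h at 37 °C · Signal – luminescence from STAT3-driven luciferase reporter · Evaluation – percent of IL-6-only median luminescence · Benchmarks – IL-6-only high control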
AHR act confirm: AHR activators, confirmation, cell-based, luminescence, luciferase reporter, human; shares compounds with AHR activator; human cells, AHR-responsive luciferase reporter; activation, % at 9 µM; 2,300 compounds, 87% hits; AID 2845, 2010; in the data active = activation above about 49%;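 note: HepG2 hepatoma cells carrying a DRE-driven firefly luciferase reporter; 0% = vehicle wells and 100% = reference agonist wells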
PXR act counter: human PXR activators, counter-screen for AHR activator project, cell-based, luciferase luminescence. shares compounds with AHR activator. cell-based PXR reporter. activation, % at 11.6 µM. 2,300 compounds, 88% hits; in the data active = activation above about 11%;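 note: human hepatoma DPX-2 cells expressing full-length human PXR; 0% = DMSO and 100% = reference agonist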
* hit, by the source's call; / = no result given.

SMILES	AHR activator	FXIa inh 1536	FXIIa inh 1536	hK5 inh	thrombin 1536	STAT3 activator	AHR act confirm	PXR act counter
Cc1ccc(NCc2nc3ccccc3n2C)cc1C	103.3*	/	/	/	/	/	126.7*	25.5*
Cc1cccc(OCCn2c(=S)[nH]c3ccccc32)c1	80.8*	9.6	16.1	-4.5	-2.1	82.4	89.7*	74.0*
COc1cc2c(cc1NC(=O)C(C)OC(=O)/C=C/c1ccc(OC(F)F)cc1)oc1ccccc12 (stereo unspecified)	144.1*	-2.9	2.6	-17.8	-3.4	123.8	106.6*	29.8*
CC(=O)Nc1ccc(NC(=O)COC(=O)[C@@H]2CCCN2C(=O)c2cccs2)cc1	-0.3	/	/	/	/	/	/	/
Oc1[nH]c2ccccc2c1N=Nc1ccc(F)cc1	94.0*	1.7	7.5	-17.4	-9.7	119.3	91.2*	7.1
COCc1cc(=O)n2[nH]c(-c3ccccc3)cc2n1	33.2	-0.4	6.4	3.8	-2.2	109.0	/	/
O=C(O)CCCCCn1c(SCc2cc(=O)n3ccccc3n2)nc2ccsc2c1=O	-0.8	4.1	11.2	-14.6	-6.2	93.0	/	/
CCn1c(=O)n(CC)c2cc(N3CCCC3)c(NC(=O)c3cc(Cl)ccc3OC)cc21	0.0	/	/	/	/	/	/	/
CCOC(=O)/C(C)=N/Nc1nc(-c2ccc(NC(C)=O)cc2)cs1	10.4	-1.5	0.4	0.1	-5.0	/	/	/
C/C(=N\Nc1ccccn1)c1ccc(C(C)C)cc1	-1.3	-2.8	4.3	-3.0	-8.8	95.4	/	/
Clc1cccc(/C=N\Nc2nccs2)c1	116.6*	-3.6	9.0	-7.7	5.1	114.1	121.6*	37.4*
CS(=O)(=O)N(CC(=O)Nc1cccc([N+](=O)[O-])c1)c1ccccc1	90.2*	4.4	5.8	-0.4	/	99.9	48.1*	82.5*
Cc1cc(C)n2nc(C)c(-c3ccc(Cl)cc3)c2n1	6.5	/	/	/	/	/	/	/
COCCNC(=O)c1c[nH]c2ccc(S(=O)(=O)N(C)c3ccc(C)c(C)c3)cc2c1=O	6.1	/	/	/	/	/	/	/
CC1(c2ccccc2)NC(=O)N(NC(=O)COC(=O)c2cc(Br)ccc2O)C1=O (stereo unspecified)	-1.6	/	/	/	/	/	/	/
O=C(NC1CCCCC1)C(c1ccc2ncccc2c1)N(Cc1ccccc1)C(=O)c1ccc2c(c1)OCCO2 (stereo unspecified)	0.2	5.8	17.1	-0.8	3.8	109.8	/	/
Cn1ccc2cc3c(cc21)CCN3C(=O)Nc1cccnc1	117.6*	/	/	/	/	/	83.0*	30.6*
COc1cccc(/C=N/NC(=O)c2cc(-c3cccn3C)n[nH]2)c1	38.8	14.2	14.6	5.2	10.1	99.5	/	/
c1ccc(CN2C3=NCCN3c3ccccc32)cc1	2.0	2.3	12.0	-12.8	-5.1	104.3	/	/
O=C(Nc1ccc2c(c1)OCO2)c1cc(-c2ccncc2)nc2ccccc12	94.5*	1.9	7.6	5.1	9.0	115.8	94.5*	34.5*
Cc1ccc2c(c1)N(C(=O)CCC(=O)N1CCC(C(N)=O)CC1)CC(C)O2 (stereo unspecified)	-0.3	/	/	/	/	/	/	/
CCOC(=O)Cc1cc(-c2ccc(OC)cc2)nc2ccc3ccccc3c12	128.6*	-0.9	7.8	-23.6	-4.3	128.2	107.6*	16.3*
Sc1oc(-c2ccccc2)cc1C=Nc1ccccc1	79.5*	-4.9	4.0	-17.5	-1.3	108.8	38.6	20.2*
CCCN1C(=O)c2cc(C(=O)Nc3cccc(C(C)=O)c3)ccc2C1Nc1cccc(C(C)=O)c1 (stereo unspecified)	3.6	0.4	7.5	0.8	-2.8	/	/	/
CCOc1ccc(NS(=O)(=O)c2ccc(C)c(C(=O)NCCCn3ccnc3)c2)cc1	11.1	1.9	10.6	-2.9	-10.8	99.6	/	/
CC(/C=C/c1ccccc1)=N\Nc1nc(C)cc(C)n1	89.4*	-2.2	5.8	-0.1	0.9	93.0	39.4	27.6*
COc1ccc(-c2csc(Nc3cccc(C)n3)n2)cc1	87.9*	/	/	/	/	/	96.5*	19.0*
